In ChEMBL document CHEMBL4033782, “Structural Modification of Natural Product Tanshinone I Leading to Discovery of Novel Nitrogen-Enriched Derivatives with Enhanced Anticancer Profile and Improved Drug-like Properties” (J Med Chem, 2018):
Values after ≈ are worked out from the molar mass of the structure shown.

What was measured:
[1] = system: KB; test: Antiproliferative activity against human KB cells after 72 hrs by sulforhodamine B assay; type: functional, cell-based
Outline: (§1)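 Cells grown in ATCC-specified medium with 10% heat-inactivated FBS, penicillin/streptomycin and 10 mM Hepes, at 37 °C under 5% CO2. Seeded, cultured overnight, then exposed to gradient concentrations for 72 h. Growth read by SRB staining; inhibition % = [1−(A450 treated/A450 control)]×100. IC50 obtained by the Logit method from independent experiments.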

[2] = Antiproliferative activity against human KB/VCR cells after 72 hrs by sulforhodamine B assay; type: functional, cell-based; outline: as §1
[3] = Aqueous solubility of the compound in pH 7.5 Tris buffer after 24 hrs by HPLC method; type: physicochemical
[4] = Half life in human liver microsomes at 0.1 uM up to 60 mins by LC-MS/MS analysis; type: ADME, microsome
Outline: (§2)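 Compound at 0.1 μM final (0.01% DMSO, 0.005% BSA) incubated at 37 °C with human, rat or mouse liver microsomes (0.33 mg/mL protein) in 0.1 M Tris/HCl pH 7.4, with 5 mM MgCl2 and 1 mM NADPH. Samples taken at 0, 7, 17, 30 and 60 min, quenched by methanol precipitation, centrifuged, and parent measured by LC-MS/MS. T1/2 and Clint derived.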

[5] = Half life in rat liver microsomes at 0.1 uM up to 60 mins by LC-MS/MS analysis; type: ADME, microsome; outline: as §2
[6] = Half life in mouse liver microsomes at 0.1 uM up to 60 mins by LC-MS/MS analysis; type: ADME, microsome; details: liver microsomes; outline: as §2
[7] = system: Liver; test: Intrinsic clearance in rat liver microsomes assessed per mg protein up to 60 mins by LC-MS/MS analysis; type: ADME, microsome; details: 1 h
Outline: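 Liver microsomes (0.33 mg/mL protein) in 0.1 M Tris/HCl pH 7.4 with 5 mM MgCl2, 1 mM NADPH, compound at 0.1 μM final (0.01% DMSO, 0.005% BSA), 37 °C; samples at 0, 7, 17, 30, 60 min quenched in methanol, centrifuged, LC-MS/MS; T1/2 and Clint per g protein derived.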

[8] = Half life in Sprague-Dawley rat at 3.0 mg/kg, po; type: ADME, organism-based; details: in vivo
Outline: (§3)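 Male SD rats dosed i.v. at 1.0 mg/kg or orally at 3.0 mg/kg. Vehicle is DMSO, Tween 80 and normal saline. Plasma concentration–time data give CL, Vss, T1/2, Cmax, Tmax, MRT, AUC and oral bioavailability F.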

[9] = Half life in Sprague-Dawley rat at 1.0 mg/kg, iv; type: ADME, organism-based; details: in vivo; outline: as §3
[10] = Tmax in Sprague-Dawley rat at 3.0 mg/kg, po; type: ADME, organism-based; details: in vivo
Outline: (§4)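 Male SD rats dosed orally at 3.0 mg/kg in DMSO/Tween 80/normal saline; plasma profile gives T1/2, Cmax, Tmax, AUC, MRT; F from comparison with 1.0 mg/kg i.v. dosing.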

[11] = Cmax in Sprague-Dawley rat at 3.0 mg/kg, po; type: ADME, organism-based; set-up: dose 3 mg/kg, route oral; details: in vivo; outline: as §3
[12] = MRT (infinity) in Sprague-Dawley rat at 3.0 mg/kg, po; type: ADME, organism-based; details: in vivo; outline: as §4
[13] = MRT (infinity) in Sprague-Dawley rat at 1.0 mg/kg, iv; type: ADME, organism-based; details: in vivo
Outline: (§5)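 Male SD rats given 1.0 mg/kg i.v. in DMSO/Tween 80/normal saline vehicle; plasma concentration–time profile used for clearance, Vss, MRT.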

[14] = Volume of distribution at steady state in Sprague-Dawley rat at 1.0 mg/kg, iv; type: ADME, organism-based; details: in vivo, read-out: Vdss; outline: as §5
[15] = Oral bioavailability in Sprague-Dawley rat at 3.0 mg/kg; type: ADME, organism-based; details: in vivo; outline: as §4
[16] = Antiproliferative activity against human HepG cells after 72 hrs by sulforhodamine B assay; type: functional, cell-based; outline: as §1
[17] = system: BEL-7404 tumor cell line; test: Antiproliferative activity against human Bel7404 cells after 72 hrs by sulforhodamine B assay; type: functional, cell-based; details: BEL-7404, 72 h; outline: as §1
[18] = system: DU-145; test: Antiproliferative activity against human DU145 cells after 72 hrs by sulforhodamine B assay; type: functional, cell-based; details: DU-145, 72 h; outline: as §1
[19] = system: BT-474; test: Antiproliferative activity against human BT474 cells after 72 hrs by sulforhodamine B assay; type: functional, cell-based; details: BT-474, 72 h; outline: as §1
[20] = system: HCT-116; test: Induction of apoptosis in human HCT116 cells assessed as early apoptotic cells at 0.5 uM after 48 hrs by Annexin V-FITC/propidium iodide staining-based FACS analysis (reference value: 2.35%); type: functional
[21] = system: HCT-116; test: Induction of apoptosis in human HCT116 cells assessed as early apoptotic cells at 1 uM after 48 hrs by Annexin V-FITC/propidium iodide staining-based FACS analysis (reference value: 2.35%); type: functional
[22] = system: HCT-116; test: Induction of apoptosis in human HCT116 cells assessed as late apoptotic cells at 1 uM after 48 hrs by Annexin V-FITC/propidium iodide staining-based FACS analysis (reference value: 5.74%); type: functional
[23] = system: HCT-116; test: Induction of apoptosis in human HCT116 cells assessed as early apoptotic cells at 2 uM after 48 hrs by Annexin V-FITC/propidium iodide staining-based FACS analysis (reference value: 2.35%); type: functional
[24] = system: HCT-116; test: Induction of apoptosis in human HCT116 cells assessed as late apoptotic cells at 2 uM after 48 hrs by Annexin V-FITC/propidium iodide staining-based FACS analysis (reference value: 5.74%); type: functional
[25] = system: HCT-116; test: Induction of apoptosis in human HCT116 cells pretreated with Z-VAD-FMK pan-caspase inhibitor for 1 hr assessed as late apoptotic cells at 0.5 uM after 48 hrs by Annexin V-FITC/propidium iodide staining-based FACS analysis (reference value: 3.15%); type: functional; set-up: scale not given: the % may be the effect or the level left
[26] = system: HCT-116; test: Induction of apoptosis in human HCT116 cells pretreated with Z-VAD-FMK pan-caspase inhibitor for 1 hr assessed as early apoptotic cells at 1 uM after 48 hrs by Annexin V-FITC/propidium iodide staining-based FACS analysis (reference value: 1.34%); type: functional; set-up: scale not given: the % may be the effect or the level left
[27] = system: HCT-116; test: Induction of apoptosis in human HCT116 cells pretreated with Z-VAD-FMK pan-caspase inhibitor for 1 hr assessed as late apoptotic cells at 1 uM after 48 hrs by Annexin V-FITC/propidium iodide staining-based FACS analysis (reference value: 3.15%); type: functional; set-up: scale not given: the % may be the effect or the level left
[28] = system: HCT-116; test: Induction of apoptosis in human HCT116 cells pretreated with Z-VAD-FMK pan-caspase inhibitor for 1 hr assessed as early apoptotic cells at 2 uM after 48 hrs by Annexin V-FITC/propidium iodide staining-based FACS analysis (reference value: 1.34%); type: functional; set-up: scale not given: the % may be the effect or the level left
[29] = system: HCT-116; test: Induction of apoptosis in human HCT116 cells pretreated with Z-VAD-FMK pan-caspase inhibitor for 1 hr assessed as late apoptotic cells at 2 uM after 48 hrs by Annexin V-FITC/propidium iodide staining-based FACS analysis (reference value: 3.15%); type: functional; set-up: scale not given: the % may be the effect or the level left
[30] = system: Mus musculus; test: Toxicity in BALB/C nude mouse xenografted with human HCT116 cells assessed as body weight loss at 30 mg/kg, ip once daily for 14 days starting on day 14 post tumor implantation measured every 4 days during compound dosing; type: organism-based; details: in vivo
Outline: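 Male BALB/c nude mice (18–20 g) with subcutaneous HCT116 implants in right axilla; treatment from day 14 once tumors exceeded 100 mm3, randomized (6/treated, 10/control group); 10 mg/kg i.v. or 30 mg/kg i.p. daily for 14 days in 1% DMSO/saline; 5-FU 15 mg/kg as reference; body weight tracked, mean ± SD of 6 mice.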

`CCN(CC)CCCn1c2c(c3ccccc3c1=O)C(=O)C(=O)c1cc(C)oc1-2` showed an IC50 [1] of 120 nM, an IC50 [2] of 330 nM and a solubility at 24 h [3] of 15.7 mg/mL (≈ 40.1 mM). For the same compound, the half-life at 0.1 µM [4] was 1.49 h, the half-life at 0.1 µM [5] was 1.26 h and the half-life at 0.1 µM [6] was 0.909 h. The intrinsic clearance [7] was 27.7 mL/min/g, the half-life [8] was 2.58 h and the half-life [9] was 1.51 h. For the same compound, the Tmax [10] was 0.25 h, the Cmax [11] was 33.7 ng/mL and the MRT inf [12] was 3.72 h. The MRT inf [13] was 0.835 h, the Vd [14] was 7.98 L/kg and the bioavailability [15] was 21%. For the same compound, the IC50 [16] was 1310 nM, the IC50 [17] was 360 nM and the IC50 [18] was 220 nM. The IC50 [19] was 770 nM, the Activity [20] was 2.39% and the Activity [21] was 8.61%. The Activity [22] was 9.09%, the Activity [23] was 23.98% and the Activity [24] was 32.63%. It also gave an Activity [25] of 4.09%, an Activity [26] of 2.99% and an Activity [27] of 6.47%. For the same compound, the Activity [28] was 11.88%, the Activity [29] was 22.49% and the Activity [30] was “Non-Toxic”.
